HUVEC inhibit: inhibitors of HUVEC proliferation, primary screen, cell-based, 384-well | CellTiter-Glo luminescence, 72 h; hits give low values | viability, % at 10 µM (by protocol) | actives 1.1% (n = 86,000);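 active means viability at or below 30%; inactive means viability above 30%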;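 further: 100% = median luminescence of DMSO-only cell control wells on each plate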
bCat KO growth: primary screen for growth suppressors in beta-catenin knockout HCT116 cells (colon tumor, human); HCT116 beta-catenin knockout viability, CellTiter-Glo, 60 h; hits give low values; viability, % at 10 µM; actives 1.5% (n = 140,000); AID 818, 2007;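 active means viability at or under a set limit, the compound median less 4 SD, cut at about 6% in these data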;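 further: 0% = Hyamine 1622 control at 20 µM and 100% = untreated cell control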
Fibroblast inh: antiproliferative effect on LL 47 fibroblasts – human, LL 47 cells, CellTiter-Glo luminescence, primary screen | LL 47 human lung fibroblast viability, ATP luminescence; hits give low values | viability, % at 10 µM | actives 1.1% (n = 85,000);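 active means viability at or below 50% in the single dose screen; inactive means viability above 50%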;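 further: compound exposure lasted 72 h before the ATP readout; 100% = median luminescence of untreated cell-only wells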
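Signal: luminescent ATP detection, CellTiter-Glo; assay system: LL 47 human lung fibroblasts; input: 1,150 cells/well; incubation: overnight cell rest, 72 h compound treatment at 37 °C; measure: % viability versus median cells-only luminescence; medium: IMEM growth medium with 15% fetal bovine serum; dosing: compound addition at 0.1% DMSO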
Cav32 inh: Cav3.2 calcium influx blockers – cell-based, Fluo-4 calcium fluorescence, FDSS, MLSMR library, primary screen. AID 449739, 2010. actives 4% (n = 100,000). Voltage-dependent T-type calcium channel subunit alpha-1H (Homo sapiens), O95180. Cav3.2-expressing cells; hits give low values. B-score at 10 µM;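 active means single-dose well whose peak fluorescence ratio is a statistical outlier from its plate by either plate-standardised score or position-corrected B-score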
PTEN del growth: growth suppression of PTEN-null HCT116, primary screen, cell-based, CellTiter-Glo. viability, % at 10 µM. HCT116 PTEN-null viability, 60 h; hits give low values. actives 1.2% (n = 140,000). AID 827, 2007;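 active means viability at or below a set limit, 4 SD under the median of all tested compounds, cut at about 3.7% in these data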;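 further: PTEN knockout HCT116 line with beta catenin targeted HCT116 as companion control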
H69AR inhibit: proliferation blockers of H69AR lung cancer cells, primary screen, cell-based, human, 86K library | H69AR lung tumor viability, ATP luminescence, 72 h; hits give low values | viability, % at 10 µM | actives 6% (n = 85,000);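 active means viability at or below 40%; inactive means viability above 40%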;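 further: multidrug resistant small cell line overexpressing MRP-1 efflux transporter; 100% = mean luminescence of untreated control wells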
* hit, by the source's call; . = no result given. A selection: hits, their analogues and other compounds. The true share with any hit is near 7.1%.

SMILES | HUVEC inhibit | bCat KO growth | Fibroblast inh | Cav32 inh | PTEN del growth | H69AR inhibit
CCCc1ccc(Oc2cn[nH]c2-c2ccc(O)c(C)c2O)cc1 | 56 | 39 | 96 | -2.7 | 52 | 82
CC(=O)Nc1nn(C)c2nc3cc(C)ccc3cc12 | 86 | 95 | 100 | 0.036 | 98 | 84
CCOC(=O)COc1c(OC)cc(Cl)cc1C1NC(=O)NC(C)=C1C(C)=O (centres undefined) | 95 | 111 | 97 | 0.079 | 104 | 98
COc1ccc(C2c3c(oc4ccccc4c3=O)C(=O)N2c2ccccn2)cc1OC (centres undefined) | 92 | . | 92 | . | . | 26*
Cc1csc(NC(=O)CSc2nnc(NC(=O)COc3ccccc3)s2)n1 | . | 92 | . | . | 101 | .
CCOc1ccccc1C(=O)N1CCC(n2nnc3cc(C(F)(F)F)ccc32)CC1 | 80 | 77 | 98 | -0.047 | 81 | 39*
COc1nc(Cl)cn(-c2ccc(C)cc2)c1=O | . | 92 | . | . | 101 | .
CCOC(=O)c1cc2sc(C)cc2n1CC(=O)N(CC)CC | 104 | 85 | 106 | -0.41 | 80 | 86
CC(Sc1ccc(Cl)cc1)C(=O)Nc1ccc(S(=O)(=O)N2CCOCC2)cc1 (centres undefined) | 85 | 60 | 86 | -5.1* | 59 | 64
CC(=O)C(N=Nc1ccccc1)(Sc1nnc(-c2ccccc2)n1-c1ccccc1)C(=O)Nc1ccccc1 (centres undefined) | . | 78 | . | -6.7* | 69 | .
Cc1ccc(/C=C/C(=O)N2CCN(c3ncccn3)CC2)o1 | . | 80 | . | . | 81 | .
C/C(=N\NC(N)=S)C1(C)CCCCC1 | . | 85 | . | . | 86 | .
CCn1ncc(NC(=O)Nc2cccc(C(F)(F)F)c2)c1C(N)=O | 87 | 103 | 97 | -0.25 | 110 | 93
COc1cc(C2C(C#N)=C(N)Oc3cc(N(C)C)ccc32)cc2c1OCO2 (centres undefined) | 53 | 13 | 51 | -2.4 | 17 | 27*
FC(F)(F)c1nc2ccccc2n2c(-c3ccc(Cl)cc3Cl)nnc12 | . | 89 | . | -0.31 | 88 | .
COc1ccc(C(=O)Nc2nc(-c3cccs3)cs2)cc1 | 64 | 61 | 91 | -8.9* | 44 | 89
CCOc1cccc(C(=O)Nc2ccc3oc(Cc4ccc(Cl)cc4)nc3c2)c1 | 73 | 34 | 85 | -2.4 | 45 | 24*
Cc1oc(-c2ccccc2F)nc1CN1CCC(C(=O)NC2CCCCCCC2)CC1 | 68 | 18 | 96 | . | 29 | 73
COc1ccccc1NC(=O)CSCc1nc2ccccc2[nH]1 | . | 87 | . | . | 86 | .
O=C(/C=C/c1ccccc1F)c1ccoc1 | . | 5.3* | . | 3.5 | 8 | .
CCn1c(COc2ccc(C)cc2)nnc1SCC(=O)Nc1cc(OC)ccc1OC | 93 | 58 | 94 | -3 | 55 | 18*
CCN=c1sc2ccccc2n1CC(O)COc1ccccc1 (centres undefined) | 104 | 77 | 94 | -4.2* | 73 | 68
CCCn1c(NCc2cc(C)ccc2O)nc2ccccc21 | 93 | 73 | 93 | -7* | 62 | 73
Cc1cc(C)cc(OCc2nnc(SCC(=O)OC(C)C)o2)c1 | 93 | 103 | 107 | -2.9 | 119 | 108
Cc1[nH][nH]c(=O)c1C(c1cc([N+](=O)[O-])ccc1O)c1c(C)[nH][nH]c1=O | . | 91 | . | . | 85 | .
Brc1ccc2[nH]c3c(N4CCc5ccccc5C4)ncnc3c2c1 | 55 | 22 | 78 | 0.59 | 18 | 6.3*
O=C(NCc1ccc2c(c1)OCO2)C1CC(c2cccc(Br)c2)=NO1 (centres undefined) | 107 | 113 | 105 | -9.1* | 102 | 86
CN(C)c1nc(-c2ccccc2)c2cnn(Cc3ccccc3)c2n1 | 73 | 66 | 81 | 1.1 | 56 | 19*

Assay outcomes: PubChem, several laboratories
